Results collected from several papers.
HDAC6: Protein deacetylase HDAC6 (HDAC6, Homo sapiens, UniProt Q9UBN7)
ACSL4: Long-chain-fatty-acid--CoA ligase 4 (ACSL4, Homo sapiens, UniProt O60488)
CDK7 with cyclin H: Cyclin-dependent kinase 7, with cyclin H (CDK7, Homo sapiens, UniProt P50613)

| SMILES | target | observed | action | method | IC50 [nM] |
| --- | --- | --- | --- | --- | --- |
| O=C(NO)c1ccc(Cn2cnc3c(Nc4cccc([N+](=O)[O-])c4)ncnc32)cc1 | HDAC6 | enzyme activity | inhibitor | fluorescence | < 2 |
| O=C(COc1ccc(C2CCC(=O)NC2=O)cc1)NCCCCCCN1CCc2c(c3ccccc3n2Cc2ccc(C(=O)NO)cc2)C1 (stereo not shown) | HDAC6 | enzyme activity | inhibitor | fluorescence | 25 |
| COC(=O)/C=C/c1ccc(OCCN(C)C(=O)c2ccc(C3(C(F)(F)F)N=N3)cc2)cc1 | ACSL4 | enzyme activity | inhibitor | – | 24400 |
| Cc1cc(S(=O)(=O)NCCO[C@H]2CC[C@H](CN3CCC(c4ccn5c(N6CCC(=O)NC6=O)cnc5c4)CC3)CC2)ccc1Nc1ncc2cc(Cl)c(=O)n(C3CCCC3)c2n1 | CDK7 with cyclin H | enzyme activity | inhibitor | radiometric | 3800 |
| O=C(NO)c1ccc(Cn2cnc3c(Nc4ccc(Br)cc4F)ncnc32)cc1 | HDAC6 | enzyme activity | inhibitor | fluorescence | 9.13 |
| CCc1ccc(C(=O)COc2ccc(CC3SC(=O)NC3=O)cc2)nc1 (stereo not shown) | ACSL4 | enzyme activity | inhibitor | – | 6000 |
| CN(C)C(=O)c1cc2cnc(Nc3ccc(-c4ccc5c(=O)cc(N6CCOCC6)oc5c4)cc3)nc2n1C1CCCC1 | CDK7 with cyclin H | enzyme activity | inhibitor | – | > 10000 |
| O=C1CCC(N2C(=O)c3cccc(NCC(=O)OCCCCc4cn(CCCCCCN5CCc6c(c7ccccc7n6Cc6ccc(C(=O)NO)cc6)C5)nn4)c3C2=O)C(=O)N1 (stereo not shown) | HDAC6 | enzyme activity | inhibitor | fluorescence | 47 |
| CNS(=O)(=O)c1ccc(Nc2ncc(C(F)(F)F)c(N3CCC[C@](C)(O)C3)n2)c(C)c1 | CDK7 with cyclin H | enzyme activity | inhibitor | radiometric | 1610 |
| O=C(/C=C/c1ccc(O)c(O)c1)O[C@H]1[C@H](O)[C@@H](O)[C@H](OCCc2ccc(O)c(O)c2)O[C@@H]1CO | 3-hydroxy-3-methylglutaryl-coenzyme A reductase (HMGCR, Homo sapiens, UniProt P04035) | enzyme activity | inhibitor | absorbance | 73500 |
| CCc1ccc(CCOc2ccc(CC3SC(=O)NC3=O)cc2)nc1 (stereo not shown) | ACSL4 | enzyme activity | inhibitor | – | 6400 |
| COc1ccc(N(Cc2nc(-c3ccc(F)cc3)cs2)C(=O)CCCCCC(=O)NO)cc1 | HDAC6 | enzyme activity | inhibitor | – | 3.5 |
| CNS(=O)(=O)c1ccc(Nc2ncc(C(F)(F)F)c([C@H]3CC[C@@](C)(O)CC3)n2)c(C)c1 | CDK7 with cyclin H | enzyme activity | inhibitor | radiometric | 7260 |
| CN(CCCCCCNC(=O)CNc1cccc2c1C(=O)N(C1CCC(=O)NC1=O)C2=O)Cc1cn(Cc2ccc(C(=O)NO)cc2)c2ccccc12 (stereo not shown) | HDAC6 | enzyme activity | inhibitor | fluorescence | 26 |
| O=C(NO)c1ccc(CN2CCN(c3cccc4cc(S(=O)(=O)c5cccc(F)c5)cnc34)CC2)c(F)c1 | HDAC6 | enzyme activity | inhibitor | fluorescence | 540 |
| CN(CCOc1ccc(CC2SC(=O)NC2=O)cc1)c1ccccc1 (stereo not shown) | ACSL4 | enzyme activity | inhibitor | – | 400 |
| CCc1oc2ccccc2c1C(=O)c1cc(Br)c(O)c(Br)c1 | Solute carrier organic anion transporter family member 2B1 (SLCO2B1, Homo sapiens, UniProt O94956) | transporter uptake | inhibitor | radiometric | 209 |
| COC(=O)/C=C/c1ccc(OCCN(C)C(=O)c2ccccc2)cc1 | ACSL4 | enzyme activity | inhibitor | – | 380 |
| COc1ccc(N(Cc2csc(-c3ccccc3)n2)C(=O)CCCCCC(=O)NO)cc1 | HDAC6 | enzyme activity | inhibitor | – | 2.7 |
| COC(=O)CCCc1ccc(OCCN(C)c2ccccc2)cc1 | ACSL4 | enzyme activity | inhibitor | – | > 50000 |
| CN1CCC(CNc2ccc3ncc(-c4cccc(OC(F)(F)F)c4)n3n2)CC1 | 5-hydroxytryptamine receptor 1B (HTR1B, Homo sapiens, UniProt P28222) | cAMP | agonist | – | 95 |
| CN(CCOc1ccc(CC2SC(=O)NC2=O)cc1)c1ccccn1 (stereo not shown) | ACSL4 | enzyme activity | inhibitor | – | 1100 |
| CNS(=O)(=O)c1ccc(Nc2ncc(C(F)(F)F)c(N3CCC(C)(O)CC3)n2)c(C)c1 | CDK7 with cyclin H | enzyme activity | inhibitor | radiometric | 1970 |
| Cc1c(C)c2c(c(C)c1O)CCC(C)(COc1ccc(CC3SC(=O)NC3=O)cc1)O2 (stereo not shown) | ACSL4 | enzyme activity | inhibitor | – | 26300 |
| CCC(CC)COC(=O)[C@H](C)N[P@](=O)(OC[C@H]1O[C@@](C#N)(c2ccc3c(N)ncnn23)[C@H](O)[C@@H]1O)Oc1ccccc1 | Liver carboxylesterase 1 (CES1, Homo sapiens, UniProt P23141) | enzyme activity | inhibitor | absorbance | 36200 |
